The record followed here is ChEMBL document CHEMBL1125484, “Nonpeptide angiotensin II receptor antagonists: synthetic and computational chemistry of N-[[4-[2-(2H-tetrazol-5-yl)-1-cycloalken-1-yl]phenyl]methyl]imidazole derivatives and their in vitro activity” (J Med Chem, 1992).

System in the first data set: not listed separately
As to the kind of experiment: Partition coefficient (logP). The data set is classed as physicochemical. The following applies: octanol/water.
In general, logP refers to a log measure of how a compound divides between an organic and an aqueous phase. The low end stands for a more hydrophilic compound, the high end for a more lipophilic compound. For `CCCCc1nc(Cl)c(CO)n1Cc1ccc(C2=C(c3nnn[nH]3)CCCC2)cc1`, the logP was found to be 4.34.

`CCCCc1nc(Cl)c(C(=O)O)n1Cc1ccc(C2=C(c3nn[nH]n3)CCCCC2)cc1`: the logP was 5.37.

In turn, `CCCCc1nc(Cl)c(CO)n1Cc1ccc(C2=C(c3nn[nH]n3)CCCCC2)cc1` displayed a logP of 4.9.

As for `CCCCc1nc(Cl)c(C(=O)O)n1Cc1ccc(C2=C(c3nn[nH]n3)CCCC2)cc1`, the logP amounted to 4.81.

As to `CCCCc1nc(Cl)c(C(=O)O)n1Cc1ccc(C2=C(c3nnn[nH]3)CCC2)cc1`, the logP came out at 4.25.

Compound `CCCCc1nc(Cl)c(CO)n1Cc1ccc(C2=C(c3nnn[nH]3)CCC2)cc1` had a logP of 3.78.

Take `CCCCc1nc(Cl)c(C(=O)O)n1Cc1ccc(-c2ccccc2-c2nn[nH]n2)cc1` [CARBOXYLIC ACID METABOLITE]: the logP amounted to 4.92.

On to `CCCCc1nc(Cl)c(CO)n1Cc1ccc(-c2ccccc2-c2nnn[nH]2)cc1` [LOSARTAN], for which the log partition coefficient (logP) turned out to be 4.45.

A further data set addresses T1, Type-1 angiotensin II receptor B (Rattus norvegicus, UniProt P29089).
T1 sequence (P29089 whole entry): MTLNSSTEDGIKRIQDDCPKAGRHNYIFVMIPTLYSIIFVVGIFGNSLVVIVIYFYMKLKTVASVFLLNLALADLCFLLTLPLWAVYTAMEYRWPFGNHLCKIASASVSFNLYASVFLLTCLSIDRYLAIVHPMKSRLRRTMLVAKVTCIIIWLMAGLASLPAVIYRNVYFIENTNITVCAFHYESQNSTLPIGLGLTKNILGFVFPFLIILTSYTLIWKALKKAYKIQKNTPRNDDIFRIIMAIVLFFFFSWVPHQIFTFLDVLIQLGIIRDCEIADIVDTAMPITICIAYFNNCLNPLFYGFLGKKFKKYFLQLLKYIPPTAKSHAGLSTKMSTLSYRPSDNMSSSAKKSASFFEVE
The experiment in a line: Concentration required to inhibit binding of radioligand [125I]AII to angiotensin II receptor, type 1 in rat adrenal glomerulosa tissue.
Conditions: not given
Summed up:
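Buffer was 50 mM Tris, 120 mM NaCl, 5 mM MgCl2, 1 mM DTT and 0.05% BSA, with 8–15 μg protein. Antagonists were tested at 10 nM–100 μM, and nonspecific binding was defined with 0.1 μM [Sar1,Ile8]AII. Bound ligand was filtered and gamma-counted in triplicate. IC50 was taken from the linear portion of the displacement curve.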
As usually defined, the IC50 is the concentration at which inhibition is half-maximal. `CCCCc1nc(Cl)c(C(=O)O)n1Cc1ccc(C2=C(c3nn[nH]n3)CCCCC2)cc1` gave an IC50 of 0.39 µM.

Consider `CCCCc1nc(Cl)c(CO)n1Cc1ccc(C2=C(c3nn[nH]n3)CCCCC2)cc1`, for which the IC50 was 2.8 µM.

`CCCCc1nc(Cl)c(C(=O)O)n1Cc1ccc(C2=C(c3nn[nH]n3)CCCC2)cc1` yielded an IC50 of 0.4 µM.

In turn, `CCCCc1nc(Cl)c(C(=O)O)n1Cc1ccc(C2=C(c3nnn[nH]3)CCC2)cc1` gave an IC50 of 0.31 µM.

`CCCCc1nc(Cl)c(CO)n1Cc1ccc(C2=C(c3nnn[nH]3)CCC2)cc1` returned an IC50 of 3.5 µM.

A further data set is filed under the species Oryctolagus cuniculus. The experiment in a line: pA2 value was determined by the compound's ability to antagonize the AII-induced contraction of rabbit aorta rings. The data set is classed as functional. The following applies: read-out: pA2 (converted). Summed up: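 Thoracic aorta rings (3 mm) from New Zealand white rabbits were held in 37 °C physiological salt solution aerated with 95% O2/5% CO2, and isometric tension was recorded. A cumulative AII curve (10^-10 to 10^-7 M) was run, the tissue washed, and the compound added in DMSO for 30 min before the AII curve was repeated. Responses were expressed as % of control maximum, with EC50s from four-parameter logistic fits.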
`CCCCc1nc(Cl)c(CO)n1Cc1ccc(C2=C(c3nnn[nH]3)CCCC2)cc1`: the Kb is 0.129 µM.

Regarding `CCCCc1nc(Cl)c(C(=O)O)n1Cc1ccc(C2=C(c3nn[nH]n3)CCCCC2)cc1`, the Kb is 0.012 µM.

Take `CCCCc1nc(Cl)c(CO)n1Cc1ccc(C2=C(c3nn[nH]n3)CCCCC2)cc1`: the Kb is 0.468 µM.

On to `CCCCc1nc(Cl)c(C(=O)O)n1Cc1ccc(C2=C(c3nn[nH]n3)CCCC2)cc1`, for which the Kb is 0.00407 µM.

Take `CCCCc1nc(Cl)c(C(=O)O)n1Cc1ccc(C2=C(c3nnn[nH]3)CCC2)cc1`: the Kb was 0.0145 µM.

As to `CCCCc1nc(Cl)c(CO)n1Cc1ccc(C2=C(c3nnn[nH]3)CCC2)cc1`, the Kb is 0.355 µM.

For the compound `CCCCc1nc(Cl)c(C(=O)O)n1Cc1ccc(-c2ccccc2-c2nn[nH]n2)cc1` [CARBOXYLIC ACID METABOLITE], the Kb was 0.000234 µM.

On to `CCCCc1nc(Cl)c(CO)n1Cc1ccc(-c2ccccc2-c2nnn[nH]2)cc1` [LOSARTAN], for which the Kb is 0.0038 µM.
